Data published in ChEMBL document CHEMBL1153580, “Synthesis and pharmacological investigation of 3-(substituted 1-phenylethanone)-4-(substituted phenyl)-1, 2, 3, 4-tetrahydropyrimidine-5-carboxylates” (Eur J Med Chem, 2009).

Key:
Mus musculus = assay: Analgesic activity against acetic acid-induced writhing in Swiss albino mouse assessed as protection at 20 mg/kg, po; type: functional
In short: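 Swiss albino mice (25–30 g), six per group, habituated 30 min individually in the test cage. Compound in 1% CMC given p.o. at 20 mg/kg. 1 h later, acetic acid injected i.p.; writhes (arching of back, body elongation, hind-limb extension) counted 5–15 min after injection. % inhibition = (n−n′)/n×100, where n and n′ are mean writhes in control and test.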

Rattus norvegicus [1] = assay: Antihypertensive activity in Norwegian albino rat assessed as inhibition of DOCA salt-induced systolic blood pressure at 10 mg/kg, po after 480 mins by non-invasive tail-cuff method; type: functional; details: Artery, 8 h
In short: (§1)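 Male rats (200–250 g), uninephrectomized under pentobarbital (50 mg/kg i.p.); one week later DOCA s.c. 30–50 mg/kg/week, with 1% w/v NaCl in drinking water. Groups of six, trained in restrainer, tail warmed at 33–34 °C. Compound in 0.5% CMC, 10 mg/kg orally. Systolic pressure read by tail-cuff before dosing and from 1 h after; three readings averaged. ANOVA.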

Rattus norvegicus [2] = assay: Antihypertensive activity in Norwegian albino rat assessed as inhibition of DOCA salt-induced systolic blood pressure at 10 mg/kg, po after 30 mins by non-invasive tail-cuff method; type: functional; details: Artery, 0.5 h
Rattus norvegicus [3] = assay: Antihypertensive activity in Norwegian albino rat assessed as inhibition of DOCA salt-induced systolic blood pressure at 10 mg/kg, po after 360 mins by non-invasive tail-cuff method; type: functional; details: Artery, 6 h; in short: as §1
Rattus norvegicus [4] = assay: Antihypertensive activity in Norwegian albino rat assessed as inhibition of DOCA salt-induced diastolic blood pressure at 10 mg/kg, po after 60 mins by invasive carotid artery cannulation method; type: functional; details: 1 h
In short: (§2)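 Male rats (200–250 g), uninephrectomized and given DOCA s.c. (30–50 mg/kg/week) with 1% NaCl drinking water. Anesthetized with pentobarbital (35 mg/kg i.p.); left carotid artery cannulated and exteriorized. After recovery and a baseline reading, compound given orally by feeding needle. Diastolic pressure recorded via transducer at 15, 30, 60, 120 and 180 min. Mean ± S.E.M.; repeated-measures ANOVA.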

Rattus norvegicus [5] = assay: Antihypertensive activity in Norwegian albino rat assessed as inhibition of DOCA salt-induced systolic blood pressure at 10 mg/kg, po after 420 mins by non-invasive tail-cuff method; type: functional; details: Artery, 7 h; in short: as §1
Rattus norvegicus [6] = assay: Antihypertensive activity in Norwegian albino rat assessed as inhibition of DOCA salt-induced systolic blood pressure at 10 mg/kg, po after 60 mins by non-invasive tail-cuff method; type: functional; details: Artery, 1 h; in short: as §1
Rattus norvegicus [7] = assay: Antiinflammatory activity in Norwegian albino rat assessed as inhibition of carrageenan-induced paw edema at 100 mg/kg, po after administered 60 mins prior to carrageenan-challenge measured after 3 hrs; type: functional
In short: (§3)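 Compound given orally as 100 mg/kg suspension in 0.5% CMC. 60 min later, carrageenan injected sub-plantar into the left hind paw. Paw volume measured within 30 s of injection, then at 1–5 h. % inhibition = [1−(Dt/Dc)]×100, where Dt and Dc are mean relative paw-volume changes in test and control. ANOVA.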

Rattus norvegicus [8] = assay: Antiinflammatory activity in Norwegian albino rat assessed as inhibition of carrageenan-induced paw edema at 100 mg/kg, po after administered 60 mins prior to carrageenan-challenge measured after 5 hrs; type: functional; in short: as §3
Rattus norvegicus [9] = assay: Gastrointestinal toxicity in albino rat assessed as ulcerogenic index at 50 mg/kg, po; type: organism-based; design: dose 50 mg/kg, route oral; details: in vivo
In short: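 Albino rats (150–200 g), six per group, food but not water withheld 24 h. Compound given p.o. at 50 mg/kg; controls received 1% methyl cellulose. Rats fed 17 h, then killed; stomach opened along greater curvature and examined under 4× magnifier. Lesions scored as large (>2 mm), small (1–2 mm) or punctiform (<1 mm). Severity index = treated mean score minus control mean score.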

Rattus norvegicus [10] = assay: Antihypertensive activity in Norwegian albino rat assessed as inhibition of DOCA salt-induced diastolic blood pressure at 10 mg/kg, po after 180 mins by invasive carotid artery cannulation method; type: functional; details: 3 h; in short: as §2
Rattus norvegicus [11] = assay: Antiinflammatory activity in Norwegian albino rat assessed as inhibition of carrageenan-induced paw edema at 100 mg/kg, po after administered 60 mins prior to carrageenan-challenge measured after 1 hr; type: functional; in short: as §3
Rattus norvegicus [12] = assay: Antihypertensive activity in Norwegian albino rat assessed as inhibition of DOCA salt-induced systolic blood pressure at 10 mg/kg, po after 240 mins by non-invasive tail-cuff method; type: functional; details: Artery, 4 h; in short: as §1
Rattus norvegicus [13] = assay: Antihypertensive activity in Norwegian albino rat assessed as inhibition of DOCA salt-induced diastolic blood pressure at 10 mg/kg, po after 30 mins by invasive carotid artery cannulation method; type: functional; details: 0.5 h; in short: as §2
Rattus norvegicus [14] = assay: Antihypertensive activity in Norwegian albino rat assessed as inhibition of DOCA salt-induced systolic blood pressure at 10 mg/kg, po after 120 mins by non-invasive tail-cuff method; type: functional; details: Artery, 2 h; in short: as §1
Rattus norvegicus [15] = assay: Antihypertensive activity in Norwegian albino rat assessed as inhibition of DOCA salt-induced diastolic blood pressure at 10 mg/kg, po after 15 mins by invasive carotid artery cannulation method; type: functional; details: 0.25 h; in short: as §2
Rattus norvegicus [16] = assay: Antihypertensive activity in Norwegian albino rat assessed as inhibition of DOCA salt-induced diastolic blood pressure at 10 mg/kg, po after 120 mins by invasive carotid artery cannulation method; type: functional; details: 2 h; in short: as §2
Rattus norvegicus [17] = assay: Antihypertensive activity in Norwegian albino rat assessed as inhibition of DOCA salt-induced systolic blood pressure at 10 mg/kg, po after 180 mins by non-invasive tail-cuff method; type: functional; details: Artery, 3 h; in short: as §1
Rattus norvegicus [18] = assay: Antihypertensive activity in Norwegian albino rat assessed as inhibition of DOCA salt-induced systolic blood pressure at 10 mg/kg, po after 15 mins by non-invasive tail-cuff method; type: functional; details: Artery, 0.25 h
Rattus norvegicus [19] = assay: Antihypertensive activity in Norwegian albino rat assessed as inhibition of DOCA salt-induced systolic blood pressure at 10 mg/kg, po after 300 mins by non-invasive tail-cuff method; type: functional; details: Artery, 5 h; in short: as §1
Rattus norvegicus [20] = assay: Antihypertensive activity in Norwegian albino rat assessed as inhibition of DOCA salt-induced diastolic blood pressure at 10 mg/kg, po after 240 mins by invasive carotid artery cannulation method; type: functional; details: 4 h

Row | SMILES | Activity (Mus musculus) [%] | inhibition in vivo at 10 mg/kg (Rattus norvegicus [1]) [%] | inhibition in vivo at 10 mg/kg (Rattus norvegicus [2]) [%] | inhibition in vivo at 10 mg/kg (Rattus norvegicus [3]) [%] | inhibition in vivo at 10 mg/kg (Rattus norvegicus [4]) [%] | inhibition in vivo at 10 mg/kg (Rattus norvegicus [5]) [%] | inhibition in vivo at 10 mg/kg (Rattus norvegicus [6]) [%] | inhibition in vivo at 100 mg/kg (Rattus norvegicus [7]) [%] | inhibition in vivo at 100 mg/kg (Rattus norvegicus [8]) [%] | inhibition in vivo at 10 mg/kg (Rattus norvegicus [10]) [%] | inhibition in vivo at 100 mg/kg (Rattus norvegicus [11]) [%] | inhibition in vivo at 10 mg/kg (Rattus norvegicus [12]) [%] | inhibition in vivo at 10 mg/kg (Rattus norvegicus [13]) [%] | inhibition in vivo at 10 mg/kg (Rattus norvegicus [14]) [%] | inhibition in vivo at 10 mg/kg (Rattus norvegicus [15]) [%] | inhibition in vivo at 10 mg/kg (Rattus norvegicus [16]) [%] | inhibition in vivo at 10 mg/kg (Rattus norvegicus [17]) [%] | inhibition in vivo at 10 mg/kg (Rattus norvegicus [18]) [%] | inhibition in vivo at 10 mg/kg (Rattus norvegicus [19]) [%] | inhibition in vivo at 10 mg/kg (Rattus norvegicus [20]) [%] | also measured
1 | CCOC(=O)C1=C(C)NC(OC)N(CC(=O)c2ccc(Cl)cc2)C1c1ccc(Cl)cc1 (stereo unspecified) | 37.33 | 44.2 | 6.45 | 39.8 | 23.3 | 44 | 12.7 | 41 | 42 | 38.1 | 39.8 | 35.5 | 8.92 | 19.6 | 1.84 | 30.6 | 28.2 | 0.27 | 37.4 | 46.3 | UI (Rattus norvegicus [9]): 0.2
2 | CCOC(=O)C1=C(C)NC(OC)N(CC(=O)c2ccc(Cl)cc2)C1c1ccc(O)cc1 (stereo unspecified) | 45.66 | 45.5 | 6.36 | 42 | 22.5 | 44 | 15.1 | 38.8 | 42 | 38.3 | 36.6 | 36.7 | 10.3 | 23.1 | 1.43 | 30.1 | 28.4 | 1 | 39.6 | 47.8 | UI (Rattus norvegicus [9]): 0.45
3 | CCOC(=O)C1=C(C)NC(OC)N(CC(=O)c2ccccc2)C1c1ccc(C)cc1 (stereo unspecified) |  | 45.5 | 1.87 | 42 | 23.1 | 44 | 13.7 | 37.9 | 38.9 | 35.5 | 37.8 | 36.8 | 9.79 | 17.4 | 2.2 | 30.6 | 28 | 0.59 | 38.3 | 48.7 | 
4 | CCOC(=O)C1=C(C)NC(OC)N(CC(=O)c2ccc(OC)cc2)C1c1ccc(C)cc1 (stereo unspecified) | 43.33 | 46.3 | 11.1 | 42 | 22.5 | 44 | 14.7 | 39.8 | 42 | 37.6 | 38.8 | 36.9 | 11.5 | 24 | 3.12 | 30 | 28.1 | 1.82 | 39.6 | 47.9 | UI (Rattus norvegicus [9]): 0.56
5 | CCOC(=O)C1=C(C)NC(OC)N(CC(=O)c2ccc(Cl)cc2)C1c1ccc(C)cc1 (stereo unspecified) | 53.17 | 45.7 | 11.1 | 42 | 22.5 | 44 | 13.8 | 38.8 | 47.3 | 37.8 | 37.1 | 36.8 | 10.5 | 24 | 2.35 | 30.4 | 28 | 1.61 | 39.5 | 47.8 | UI (Rattus norvegicus [9]): 0.76
6 | CCOC(=O)C1=C(C)NC(OC)N(CC(=O)c2ccc(Cl)cc2)C1c1ccccc1 (stereo unspecified) | 41.66 | 46.5 | 6.49 | 41.5 | 23 | 45 | 13.8 | 38.4 | 42 | 37.8 | 36.6 | 36.7 | 9.99 | 20.5 | 2.35 | 30.1 | 28 | 0.7 | 38.2 | 47.8 | UI (Rattus norvegicus [9]): 0.45
7 | CCOC(=O)C1=C(C)NC(OC)N(CC(=O)c2ccc(OC)cc2)C1c1ccccc1 (stereo unspecified) | 45.8 | 46.5 | 6.49 | 41.6 | 23.5 | 45.1 | 13.8 | 38.4 | 42.6 | 37.8 | 37.1 | 36.8 | 8.97 | 20.5 | 1.84 | 30.1 | 28 | 1 | 38.3 | 47.8 | UI (Rattus norvegicus [9]): 0.74
8 | COC(=O)C1=C(C)NC(C)=C(C(=O)OC)C1c1ccccc1[N+](=O)[O-] [NIFEDIPINE] |  | 46.6 | 4.44 | 44.5 | 23.6 | 45.5 | 12.9 |  |  | 39.4 |  | 35.5 | 11.7 | 19.7 | 2.51 | 30.8 | 25 | 1.29 | 44.2 | 48.4 | 
